≈ marks a conversion by molar mass, not a printed value.
Legend:
[1] = molecular target: Lysozyme C (Gallus gallus) (UniProt P00698); experiment: Renaturation of 0.1 mg/mL reduced hen egg white lysozyme assessed as apparent rate of renaturation at 0.5 mM at pH 8 by Micrococcus lysodeikticus lysis-based enzyme assay in presence of 0.2 mM GSSG
How it was run: (§1)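 Reduced lysozyme (10 mg/mL) diluted 100-fold into deoxygenated renaturation buffer: 0.1 M bis tris propane–HCl (pH 7.0) or 0.1 M Tris–HCl (pH 8.0), 1 mM EDTA, 0.5 M Gdn HCl, thiol plus GSSG. Mixed by vortexing for 15 s, held at 25 °C. 20 µL aliquots taken at set times and assayed for recovery of enzymatic activity.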

[2] = molecular target: Lysozyme C (Gallus gallus) (UniProt P00698); experiment: Renaturation of 0.1 mg/mL reduced hen egg white lysozyme assessed as apparent rate of renaturation at 3 mM at pH 8 by Micrococcus lysodeikticus lysis-based enzyme assay in presence of 0.2 mM GSSG; how it was run: as §1
[3] = molecular target: Lysozyme C (Gallus gallus) (UniProt P00698); experiment: Renaturation of 0.1 mg/mL reduced hen egg white lysozyme assessed as maximum enzyme activity at 0.5 mM at pH 8 by Micrococcus lysodeikticus lysis-based enzyme assay in presence of 0.2 mM GSSG; design: scale not given: the % may be the effect or the level left; how it was run: as §1
[4] = molecular target: Lysozyme C (Gallus gallus) (UniProt P00698); experiment: Renaturation of 0.1 mg/mL reduced hen egg white lysozyme assessed as maximum enzyme activity at 3 mM at pH 8 by Micrococcus lysodeikticus lysis-based enzyme assay in presence of 0.2 mM GSSG; design: scale not given: the % may be the effect or the level left; how it was run: as §1
[5] = Dissociation constant, pKa of the compound; format: physicochemical
[6] = molecular target: Lysozyme C (Gallus gallus) (UniProt P00698); experiment: Renaturation of 1 mg/mL reduced hen egg white lysozyme assessed as apparent rate of renaturation at 20 mM at pH 7 by Micrococcus lysodeikticus lysis-based enzyme assay in presence of 1 mM GSSG
How it was run: (§2)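 Reduced lysozyme was dissolved in 0.1 M acetic acid with 6 M Gdn HCl (pH 2.5), brought to pH 7.0 or 8.0 with KOH, and set to 10 mg/mL by A280. It was then diluted 10-fold into deoxygenated buffer: 0.1 M bis tris propane–HCl or Tris–HCl, 1.25 M Gdn HCl, 1 mM EDTA, thiol plus GSSG. Final protein was 1 mg/mL, final Gdn HCl 1.7 M, 25 °C. Aliquots taken at intervals and assayed for activity. Errors are standard deviations.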

[7] = molecular target: Lysozyme C (Gallus gallus) (UniProt P00698); experiment: Renaturation of 1 mg/mL reduced hen egg white lysozyme assessed as maximum enzyme activity at 20 mM at pH 7 by Micrococcus lysodeikticus lysis-based enzyme assay in presence of 1 mM GSSG; design: scale not given: the % may be the effect or the level left; how it was run: as §2
[8] = molecular target: Lysozyme C (Gallus gallus) (UniProt P00698); experiment: Renaturation of 1 mg/mL reduced hen egg white lysozyme assessed as apparent rate of renaturation at 20 mM at pH 8 by Micrococcus lysodeikticus lysis-based enzyme assay in presence of 1 mM GSSG; how it was run: as §2
[9] = molecular target: Lysozyme C (Gallus gallus) (UniProt P00698); experiment: Renaturation of 1 mg/mL reduced hen egg white lysozyme assessed as apparent rate of renaturation at 40 mM at pH 8 by Micrococcus lysodeikticus lysis-based enzyme assay in presence of 1 mM GSSG
How it was run: (§3)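 Reduced lysozyme prepared in 0.1 M acetic acid with 6 M Gdn HCl, pH 2.5, then neutralised to pH 7.0 or 8.0 with KOH and set to 10 mg/mL. Diluted 10-fold into deoxygenated buffer: 0.1 M bis tris propane–HCl (pH 7.0) or Tris–HCl (pH 8.0), 1 mM EDTA, thiol plus GSSG. Final 1 mg/mL protein, 1.7 M Gdn HCl, 25 °C. Aliquots taken over time, diluted and assayed for activity.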

[10] = Solubility of the compound in water; format: physicochemical; conditions: buffer
[11] = molecular target: Lysozyme C (Gallus gallus) (UniProt P00698); experiment: Renaturation of 1 mg/mL reduced hen egg white lysozyme assessed as maximum enzyme activity at 40 mM at pH 8 by Micrococcus lysodeikticus lysis-based enzyme assay in presence of 1 mM GSSG; design: scale not given: the % may be the effect or the level left; how it was run: as §3
[12] = molecular target: Lysozyme C (Gallus gallus) (UniProt P00698); experiment: Renaturation of 1 mg/mL reduced hen egg white lysozyme assessed as maximum enzyme activity at 20 mM at pH 8 by Micrococcus lysodeikticus lysis-based enzyme assay in presence of 1 mM GSSG; design: scale not given: the % may be the effect or the level left; how it was run: as §2
[13] = molecular target: Lysozyme C (Gallus gallus) (UniProt P00698); experiment: Renaturation of 1 mg/mL reduced hen egg white lysozyme assessed as apparent rate of renaturation at 10 mM at pH 7 by Micrococcus lysodeikticus lysis-based enzyme assay in presence of 1 mM GSSG; how it was run: as §2
[14] = molecular target: Lysozyme C (Gallus gallus) (UniProt P00698); experiment: Renaturation of 1 mg/mL reduced hen egg white lysozyme assessed as maximum enzyme activity at 10 mM at pH 7 by Micrococcus lysodeikticus lysis-based enzyme assay in presence of 1 mM GSSG; design: scale not given: the % may be the effect or the level left; how it was run: as §2
[15] = molecular target: Lysozyme C (Gallus gallus) (UniProt P00698); experiment: Renaturation of 0.1 mg/mL reduced hen egg white lysozyme assessed as apparent rate of renaturation at 3 mM at pH 7 by Micrococcus lysodeikticus lysis-based enzyme assay in presence of 0.2 mM GSSG; how it was run: as §1
[16] = molecular target: Lysozyme C (Gallus gallus) (UniProt P00698); experiment: Renaturation of 0.1 mg/mL reduced hen egg white lysozyme assessed as maximum enzyme activity at 0.5 mM at pH 7 by Micrococcus lysodeikticus lysis-based enzyme assay in presence of 0.2 mM GSSG; design: scale not given: the % may be the effect or the level left; how it was run: as §1
[17] = molecular target: Lysozyme C (Gallus gallus) (UniProt P00698); experiment: Renaturation of 0.1 mg/mL reduced hen egg white lysozyme assessed as apparent rate of renaturation at 0.5 mM at pH 7 by Micrococcus lysodeikticus lysis-based enzyme assay in presence of 0.2 mM GSSG; how it was run: as §1
[18] = molecular target: Lysozyme C (Gallus gallus) (UniProt P00698); experiment: Renaturation of 0.1 mg/mL reduced hen egg white lysozyme assessed as maximum enzyme activity at 3 mM at pH 7 by Micrococcus lysodeikticus lysis-based enzyme assay in presence of 0.2 mM GSSG; design: scale not given: the % may be the effect or the level left; how it was run: as §1
[19] = molecular target: Lysozyme C (Gallus gallus) (UniProt P00698); experiment: Renaturation of 1 mg/mL reduced hen egg white lysozyme assessed as maximum enzyme activity at 10 mM at pH 7 by Micrococcus lysodeikticus lysis-based enzyme assay in presence of 0.5 mM GSSG; design: scale not given: the % may be the effect or the level left; how it was run: as §2
[20] = molecular target: Lysozyme C (Gallus gallus) (UniProt P00698); experiment: Renaturation of 1 mg/mL reduced hen egg white lysozyme assessed as apparent rate of renaturation at 10 mM at pH 7 by Micrococcus lysodeikticus lysis-based enzyme assay in presence of 0.5 mM GSSG; how it was run: as §2
[21] = molecular target: Lysozyme C (Gallus gallus) (UniProt P00698); experiment: Renaturation of 1 mg/mL reduced hen egg white lysozyme assessed as maximum enzyme activity at 10 mM at pH 8 by Micrococcus lysodeikticus lysis-based enzyme assay in presence of 1 mM GSSG; design: scale not given: the % may be the effect or the level left; how it was run: as §2
[22] = molecular target: Lysozyme C (Gallus gallus) (UniProt P00698); experiment: Renaturation of 1 mg/mL reduced hen egg white lysozyme assessed as apparent rate of renaturation at 10 mM at pH 8 by Micrococcus lysodeikticus lysis-based enzyme assay in presence of 1 mM GSSG; how it was run: as §2
[23] = molecular target: Lysozyme C (Gallus gallus) (UniProt P00698); experiment: Renaturation of 1 mg/mL reduced hen egg white lysozyme assessed as apparent rate of renaturation at 40 mM at pH 7 by Micrococcus lysodeikticus lysis-based enzyme assay in presence of 1 mM GSSG; how it was run: as §3
[24] = molecular target: Lysozyme C (Gallus gallus) (UniProt P00698); experiment: Renaturation of 1 mg/mL reduced hen egg white lysozyme assessed as maximum enzyme activity at 40 mM at pH 7 by Micrococcus lysodeikticus lysis-based enzyme assay in presence of 1 mM GSSG; design: scale not given: the % may be the effect or the level left; how it was run: as §3
[25] = Solubility of the compound at pH 7; format: physicochemical; conditions: buffer
[26] = molecular target: Lysozyme C (Gallus gallus) (UniProt P00698); experiment: Renaturation of 0.1 mg/mL reduced hen egg white lysozyme assessed as maximum enzyme activity at 2 mM at pH 8 by Micrococcus lysodeikticus lysis-based enzyme assay in presence of 0.2 mM GSSG; design: scale not given: the % may be the effect or the level left; how it was run: as §1
[27] = molecular target: Lysozyme C (Gallus gallus) (UniProt P00698); experiment: Renaturation of 0.1 mg/mL reduced hen egg white lysozyme assessed as apparent rate of renaturation at 2 mM at pH 7 by Micrococcus lysodeikticus lysis-based enzyme assay in presence of 0.2 mM GSSG; how it was run: as §1
[28] = molecular target: Lysozyme C (Gallus gallus) (UniProt P00698); experiment: Renaturation of 0.1 mg/mL reduced hen egg white lysozyme assessed as apparent rate of renaturation at 2 mM at pH 8 by Micrococcus lysodeikticus lysis-based enzyme assay in presence of 0.2 mM GSSG; how it was run: as §1
[29] = molecular target: Lysozyme C (Gallus gallus) (UniProt P00698); experiment: Renaturation of 0.1 mg/mL reduced hen egg white lysozyme assessed as maximum enzyme activity at 2 mM at pH 7 by Micrococcus lysodeikticus lysis-based enzyme assay in presence of 0.2 mM GSSG; design: scale not given: the % may be the effect or the level left; how it was run: as §1
[30] = Solubility of the compound at pH 8; format: physicochemical; conditions: buffer
[31] = molecular target: Lysozyme C (Gallus gallus) (UniProt P00698); experiment: Renaturation of 0.1 mg/mL reduced hen egg white lysozyme assessed as maximum enzyme activity at 1 mM at pH 8 by Micrococcus lysodeikticus lysis-based enzyme assay in presence of 0.2 mM GSSG; design: scale not given: the % may be the effect or the level left; how it was run: as §1
[32] = molecular target: Lysozyme C (Gallus gallus) (UniProt P00698); experiment: Renaturation of 0.1 mg/mL reduced hen egg white lysozyme assessed as apparent rate of renaturation at 1 mM at pH 8 by Micrococcus lysodeikticus lysis-based enzyme assay in presence of 0.2 mM GSSG; how it was run: as §1
[33] = molecular target: Lysozyme C (Gallus gallus) (UniProt P00698); experiment: Renaturation of 0.1 mg/mL reduced hen egg white lysozyme assessed as maximum enzyme activity at 0.25 mM at pH 8 by Micrococcus lysodeikticus lysis-based enzyme assay in presence of 0.2 mM GSSG; design: scale not given: the % may be the effect or the level left; how it was run: as §1
[34] = molecular target: Lysozyme C (Gallus gallus) (UniProt P00698); experiment: Renaturation of 0.1 mg/mL reduced hen egg white lysozyme assessed as apparent rate of renaturation at 0.25 mM at pH 8 by Micrococcus lysodeikticus lysis-based enzyme assay in presence of 0.2 mM GSSG; how it was run: as §1

Lysozyme C (Gallus gallus), sequence (P00698 whole entry): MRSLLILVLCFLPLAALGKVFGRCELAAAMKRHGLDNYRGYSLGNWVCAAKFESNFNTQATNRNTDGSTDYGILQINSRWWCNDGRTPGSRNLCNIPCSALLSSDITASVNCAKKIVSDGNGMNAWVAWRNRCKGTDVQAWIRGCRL

O=C(OCCOCCS)c1ccc(S)cc1
Activity [1]: 0.072 min⁻¹
Activity [2]: 0.08 min⁻¹
Activity [3]: 53%
Activity [4]: 9%

OCCS [2-MERCAPTOETHANOL]
pKa [5]: 9.6

C[N+](C)(CCC[N+](C)(C)Cc1ccc(S)cc1)Cc1ccc(S)cc1.[Br-].[Br-]
Activity [6]: 0.015 min⁻¹
Activity [7]: 86%
Activity [8]: 0.022 min⁻¹
Activity [9]: 0.023 min⁻¹
solubility [10]: soluble
Activity [11]: 77%
Activity [12]: 88%
Activity [13]: 0.012 min⁻¹
Activity [14]: 83%

O=C(OCCOCCOCCOCCS)c1ccc(S)cc1
Activity [15]: 0.045 min⁻¹
Activity [1]: 0.087 min⁻¹
Activity [2]: 0.072 min⁻¹
Activity [3]: 73%
Activity [16]: 39%
Activity [4]: 43%
Activity [17]: 0.038 min⁻¹
Activity [18]: 36%

C[N+](C)(CCCCCC[N+](C)(C)Cc1ccc(S)cc1)Cc1ccc(S)cc1.[Br-].[Br-]
Activity [19]: 70%
Activity [20]: 0.013 min⁻¹
Activity [8]: 0.017 min⁻¹
solubility [10]: soluble
Activity [12]: 49%
Activity [13]: 0.011 min⁻¹
Activity [21]: 78%
Activity [14]: 74%
Activity [22]: 0.016 min⁻¹

N[C@@H](CS)C(=O)O [CYSTEINE]
pKa [5]: 8.7

C[N+](C)(C)Cc1ccc(S)cc1
Activity [23]: 0.017 min⁻¹
Activity [24]: 82%
Activity [9]: 0.018 min⁻¹
Activity [11]: 81%

O=C(OCCOCCOCCOCCS)c1ccccc1S
Activity [15]: 0.01 min⁻¹
Activity [1]: 0.061 min⁻¹
Activity [2]: 0.023 min⁻¹
Activity [3]: 76%
Activity [16]: 85%
Activity [4]: 27%
Activity [17]: 0.008 min⁻¹
Activity [18]: 2%

O=C(OCCOCCOCCS)c1ccccc1S
solubility [25]: 4000 µM (≈ 1210 µg/mL)
Activity [26]: 62%
Activity [1]: 0.041 min⁻¹
Activity [27]: 0.001 min⁻¹
Activity [3]: 58%
Activity [28]: 0.009 min⁻¹
Activity [29]: 19%
Activity [16]: 55%
Activity [17]: 0.013 min⁻¹

O=C(OCCOCCOCCS)c1ccc(S)cc1
Activity [15]: 0.02 min⁻¹
Activity [1]: 0.076 min⁻¹
Activity [2]: 0.1 min⁻¹
Activity [3]: 63%
Activity [16]: 57%
Activity [4]: 16%
Activity [17]: 0.025 min⁻¹
Activity [18]: 23%

O=C(OCCOCCOCCS)c1ccccc1
solubility [30]: 2000 µM (≈ 541 µg/mL)
Activity [31]: 2%
Activity [32]: 0.012 min⁻¹
Activity [33]: 68%
Activity [34]: 0.028 min⁻¹
